Laboratory results as given in ChEMBL document CHEMBL5329147, “Synthesis of tryptanthrin appended dispiropyrrolidine oxindoles and their antibacterial evaluation” (RSC Med Chem, 2023).

Key:
Staphylococcus aureus [1] = assay: Antibacterial activity against methicillin resistant Staphylococcus aureus NRS 192 assessed as bacterial growth inhibition incubated for 18 to 24 hrs by broth microdilution method; type: functional; conditions: time 18-24 hrs
Outline: (§1)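 CLSI broth microdilution in MHBII; overnight starter cultures (single MHA colony, 37 °C, shaking) adjusted by OD600 to 10^6 CFU/mL. Compounds from DMSO stocks (10 mg/mL), two-fold series 64–0.5 mg/L. Incubation 37 °C, 18-24 h. MIC = lowest concentration with no visible growth. Three independent determinations, each in duplicate.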

Staphylococcus aureus [2] = assay: Antibacterial activity against methicillin resistant Staphylococcus aureus NRS 191 assessed as bacterial growth inhibition incubated for 18 to 24 hrs by broth microdilution method; type: functional; conditions: time 18-24 hrs; outline: as §1
Staphylococcus aureus [3] = assay: Synergistic antibacterial activity against Staphylococcus aureus ATCC 29213 assessed as bacterial growth inhibition incubated for 24 hrs in presence of vancomycin by checkerboard assay; type: functional
Outline: (§2)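 Checkerboard in 96-well plates: two-fold serial dilutions, one agent along abscissa, partner antibiotic along ordinate. Wells received ~10⁵ CFU/mL S. aureus ATCC 29213 in MHBII. Incubation 37 °C, 24 h. ΣFIC = FIC A + FIC B, each FIC being combination MIC divided by MIC alone.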

Staphylococcus aureus [4] = assay: Antibacterial activity against methicillin resistant Staphylococcus aureus NRS 198 assessed as bacterial growth inhibition incubated for 18 to 24 hrs by broth microdilution method; type: functional; conditions: time 18-24 hrs; outline: as §1
Staphylococcus aureus [5] = assay: Synergistic antibacterial activity against Staphylococcus aureus ATCC 29213 assessed as fractional inhibitory concentration index incubated for 24 hrs in the presence of rifampicin by checkerboard assay; type: functional
Outline: (§3)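 Checkerboard in 96-well plates. The test agent was diluted two-fold along one axis and the partner antibiotic two-fold along the other, with ~10^5 CFU/mL inoculum, 37 °C for 24 h. ΣFIC = FIC A + FIC B, each FIC being the MIC in combination divided by the MIC alone.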

Staphylococcus aureus [6] = assay: Synergistic antibacterial activity against Staphylococcus aureus ATCC 29213 assessed as fractional inhibitory concentration index incubated for 24 hrs in the presence of daptomycin by checkerboard assay; type: functional; outline: as §3
Staphylococcus aureus [7] = assay: Antibacterial activity against vancomycin resistant Staphylococcus aureus […] 12 assessed as bacterial growth inhibition incubated for 18 to 24 hrs by broth microdilution method; type: functional; conditions: time 18-24 hrs; outline: as §1
Staphylococcus aureus [8] = assay: Antibacterial activity against methicillin resistant Staphylococcus aureus NRS 193 assessed as bacterial growth inhibition incubated for 18 to 24 hrs by broth microdilution method; type: functional; conditions: time 18-24 hrs; outline: as §1
Staphylococcus aureus [9] = assay: Synergistic antibacterial activity against Staphylococcus aureus ATCC 29213 assessed as bacterial growth inhibition incubated for 24 hrs in presence of gentamycin by checkerboard assay; type: functional; outline: as §2
Staphylococcus aureus [10] = assay: Synergistic antibacterial activity against Staphylococcus aureus ATCC 29213 assessed as bacterial growth inhibition incubated for 24 hrs in presence of rifampicin by checkerboard assay; type: functional; outline: as §2
Staphylococcus aureus [11] = assay: Synergistic antibacterial activity against Staphylococcus aureus ATCC 29213 assessed as fractional inhibitory concentration index incubated for 24 hrs in the presence of linezolid by checkerboard assay; type: functional; outline: as §3
Staphylococcus aureus [12] = assay: Synergistic antibacterial activity against Staphylococcus aureus ATCC 29213 assessed as bacterial growth inhibition incubated for 24 hrs in presence of ceftazidime by checkerboard assay; type: functional; outline: as §2
Vero = assay: Cytotoxicity against African green monkey Vero cells assessed as cell viability incubated for 72 hrs by MTT assay; type: toxicity, cell-based; conditions: chlorocebus sabaeus
Outline: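 MTT assay on Vero cells, ~10^3 cells/well, 37 °C, 5% CO2. Compound was added at 24 h (100-12.5 μg/mL) for 72 h, then MTT for 4 h at 37 °C. Formazan was dissolved in DMSO and read at 540 nm. CC50 was the lowest concentration giving 50% viability loss. Doxorubicin positive control; triplicate.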

Staphylococcus aureus [13] = assay: Antibacterial activity against vancomycin resistant Staphylococcus aureus […] 4 assessed as bacterial growth inhibition incubated for 18 to 24 hrs by broth microdilution method; type: functional; conditions: time 18-24 hrs; outline: as §1
Staphylococcus aureus [14] = assay: Antibacterial activity against methicillin sensitive Staphylococcus aureus ATCC 29213 assessed as bacterial growth inhibition incubated for 18 to 24 hrs by broth microdilution method; type: functional; conditions: time 18-24 hrs; outline: as §1
Staphylococcus aureus [15] = assay: Antibacterial activity against methicillin resistant Staphylococcus aureus NRS 186 assessed as bacterial growth inhibition incubated for 18 to 24 hrs by broth microdilution method; type: functional; conditions: time 18-24 hrs; outline: as §1
Staphylococcus aureus [16] = assay: Synergistic antibacterial activity against Staphylococcus aureus ATCC 29213 assessed as bacterial growth inhibition incubated for 24 hrs in presence of minocycline by checkerboard assay; type: functional; outline: as §2
Staphylococcus aureus [17] = assay: Antibacterial activity against methicillin resistant Staphylococcus aureus NRS 129 assessed as bacterial growth inhibition incubated for 18 to 24 hrs by broth microdilution method; type: functional; conditions: time 18-24 hrs; outline: as §1
Staphylococcus aureus [18] = assay: Synergistic antibacterial activity against Staphylococcus aureus ATCC 29213 assessed as fractional inhibitory concentration index incubated for 24 hrs in the presence of gentamycin by checkerboard assay; type: functional; outline: as §3
Staphylococcus aureus [19] = assay: Antibacterial activity against methicillin resistant Staphylococcus aureus NRS 194 assessed as bacterial growth inhibition incubated for 18 to 24 hrs by broth microdilution method; type: functional; conditions: time 18-24 hrs; outline: as §1
Staphylococcus aureus [20] = assay: Synergistic antibacterial activity against Staphylococcus aureus ATCC 29213 assessed as bacterial growth inhibition incubated for 24 hrs in presence of levofloxacin by checkerboard assay; type: functional; outline: as §2
Staphylococcus aureus [21] = assay: Synergistic antibacterial activity against Staphylococcus aureus ATCC 29213 assessed as fractional inhibitory concentration index incubated for 24 hrs in the presence of vancomycin by checkerboard assay; type: functional; outline: as §3
Staphylococcus aureus [22] = assay: Synergistic antibacterial activity against Staphylococcus aureus ATCC 29213 assessed as bacterial growth inhibition incubated for 24 hrs in presence of linezolid by checkerboard assay; type: functional; outline: as §2
Staphylococcus aureus [23] = assay: Synergistic antibacterial activity against Staphylococcus aureus ATCC 29213 assessed as fractional inhibitory concentration index incubated for 24 hrs in the presence of minocycline by checkerboard assay; type: functional; outline: as §3
Acinetobacter baumannii = assay: Antibacterial activity against Acinetobacter baumannii BAA-1605 assessed as bacterial growth inhibition incubated for 18 to 24 hrs by broth microdilution method; type: functional; conditions: time 18-24 hrs
Outline: (§4)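 CLSI broth microdilution. Overnight starter cultures (single colony, MHBII, 37 °C, shaking 18–24 h) were diluted by OD600 to 10^6 CFU/mL in MHBII. Two-fold dilutions from […] were made from 10 mg/mL DMSO stocks, then incubated 37 °C for 18-24 h. The MIC was the lowest concentration with no visible growth. Three independent runs, duplicate samples.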

Staphylococcus aureus [24] = assay: Synergistic antibacterial activity against Staphylococcus aureus ATCC 29213 assessed as fractional inhibitory concentration index incubated for 24 hrs in the presence of levofloxacin by checkerboard assay; type: functional; outline: as §3
Staphylococcus aureus [25] = assay: Synergistic antibacterial activity against Staphylococcus aureus ATCC 29213 assessed as fractional inhibitory concentration index incubated for 24 hrs in the presence of ceftazidime by checkerboard assay; type: functional; outline: as §3
Staphylococcus aureus [26] = assay: Antibacterial activity against methicillin resistant Staphylococcus aureus NRS 119 assessed as bacterial growth inhibition incubated for 18 to 24 hrs by broth microdilution method; type: functional; conditions: time 18-24 hrs; outline: as §1
Pseudomonas aeruginosa = assay: Antibacterial activity against Pseudomonas aeruginosa ATCC 27853 assessed as bacterial growth inhibition incubated for 18 to 24 hrs by broth microdilution method; type: functional; conditions: time 18-24 hrs; outline: as §4
[27] = Selectivity ratio of CC50 for African green monkey Vero cells to MIC against Staphylococcus aureus ATCC 29213; type: toxicity, cell-based
Staphylococcus aureus [28] = assay: Synergistic antibacterial activity against Staphylococcus aureus ATCC 29213 assessed as bacterial growth inhibition incubated for 24 hrs in presence of daptomycin by checkerboard assay; type: functional; outline: as §2
Staphylococcus aureus [29] = assay: Bactericidal activity against Staphylococcus aureus ATCC 29213 assessed as reduction in bacterial load at 10 times of MIC incubated for 24 hrs by time kill analysis; type: functional
Outline: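 Time-kill assay. ~10^6 CFU/mL in MHBII was exposed to 1X and 10X MIC, 37 °C with shaking for 24 h. Samples were taken at 0, 1, 6 and 24 h, serially diluted in PBS, plated on MHA and incubated 37 °C 18–20 h. Colonies were counted as CFU/mL survivors. Three repeats in duplicate; mean plotted.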

Klebsiella pneumoniae = assay: Antibacterial activity against Klebsiella pneumoniae BAA 1705 assessed as bacterial growth inhibition incubated for 18 to 24 hrs by broth microdilution method; type: functional; conditions: time 18-24 hrs; outline: as §4
Staphylococcus aureus [30] = assay: Antibacterial activity against Staphylococcus aureus ATCC 29213 assessed as bacterial growth inhibition incubated for 18 to 24 hrs by broth microdilution method; type: functional; conditions: Staphylococcus aureus, ATCC 29213; time 18-24 hrs; read-out: MIC; outline: as §4
Staphylococcus aureus [31] = assay: Synergistic antibacterial activity against Staphylococcus aureus ATCC 29213 assessed as fractional inhibitory concentration index incubated for 24 hrs in the presence of meropenem by checkerboard assay; type: functional; outline: as §3
Staphylococcus aureus [32] = assay: Synergistic antibacterial activity against Staphylococcus aureus ATCC 29213 assessed as bacterial growth inhibition incubated for 24 hrs in presence of meropenem by checkerboard assay; type: functional; outline: as §2
Escherichia coli = assay: Antibacterial activity against Escherichia coli ATCC 25922 assessed as bacterial growth inhibition incubated for 18 to 24 hrs by broth microdilution method; type: functional; conditions: time 18-24 hrs; outline: as §4

CCN1C(=O)[C@@]2(CN(C)C3(c4cc(Br)ccc4-n4c3nc3ccccc3c4=O)C2(C#N)C#N)c2ccccc21 (stereo partly drawn)
40: selectivity ratio [27]
0.063 µg/mL: MIC (Staphylococcus aureus [2])
active: Activity (Staphylococcus aureus [29]) Dose-Dependent Effect
0.5 µg/mL: MIC (Staphylococcus aureus [13]) | MIC (Staphylococcus aureus [19])
Non-Toxic: Activity (Vero)
0.125 µg/mL: MIC (Staphylococcus aureus [1]) | MIC (Staphylococcus aureus [4]) | MIC (Staphylococcus aureus [14]) | MIC (Staphylococcus aureus [17]) | MIC (Staphylococcus aureus [26]) | MIC (Staphylococcus aureus [30])
> 64 µg/mL: MIC (Acinetobacter baumannii) | MIC (Pseudomonas aeruginosa) | MIC (Klebsiella pneumoniae) | MIC (Escherichia coli)
0.25 µg/mL: MIC (Staphylococcus aureus [3]) | MIC (Staphylococcus aureus [7]) | MIC (Staphylococcus aureus [8]) | MIC (Staphylococcus aureus [9]) | MIC (Staphylococcus aureus [10]) | MIC (Staphylococcus aureus [12]) | MIC (Staphylococcus aureus [15]) | MIC (Staphylococcus aureus [16]) | MIC (Staphylococcus aureus [20]) | MIC (Staphylococcus aureus [22]) | MIC (Staphylococcus aureus [28]) | MIC (Staphylococcus aureus [32])
2: FIC (Staphylococcus aureus [5]) | FIC (Staphylococcus aureus [6]) | FIC (Staphylococcus aureus [11]) | FIC (Staphylococcus aureus [18]) | FIC (Staphylococcus aureus [21]) | FIC (Staphylococcus aureus [23]) | FIC (Staphylococcus aureus [24]) | FIC (Staphylococcus aureus [25]) | FIC (Staphylococcus aureus [31])
~2.7 log10CFU/ml: Activity (Staphylococcus aureus [29]; record 2)
